The source of these data is the EternaBench riboswitch data.

One may read the apparent Kd as the concentration giving half-maximal binding under the conditions of the assay.

This data set concerns MS2 coat protein. Put plainly: apparent Kd, MS2 coat protein; higher = weaker binding; RNA-MaP array; FMN 200 µM where present. Put shortly:
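Designs were transcribed by stalled E. coli RNA polymerase on Illumina sequencing-chip clusters. They were titrated with SNAP-549-labelled MS2 coat protein from 0.7 or 1.5 nM, doubling to 3 µM, in 100 mM Tris-HCl pH 7.5, 80 mM KCl, 4 mM MgCl2, BSA, DTT, yeast tRNA and Tween-20, without and then with constant ligand. The apparent Kd is the median of filtered per-cluster fits after normalisation of green signal to red-channel RNA signal and control-cluster median Fmax.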

Where [1] appears, read: designed as: ON switch for flavin mononucleotide, no ligand.
Setting [2] is: ligand present: flavin mononucleotide, designed as: ON switch for flavin mononucleotide.
The mark [3] stands for this setting: designed as: OFF switch for flavin mononucleotide, no ligand.
[4] abbreviates: ligand present: flavin mononucleotide, designed as: OFF switch for flavin mononucleotide.

For the sequence “ACGGAACAUGAGGAUCACCCAUGUAUCUGAAAUAUGGACUCACAGGAUAUCCAGAGUUGCCAAUCGGAGAAGGGUGACUCCAGA”, the “apparent Kd” value by setting is: under setting [1], 20.1 nM; under setting [2], 16.7 nM.

Turning to “CCAAACGGAGGAUAUACAAAUUAAGGAAAAAAACGCGAAAAACAUGAGGAUCACCCAUGUAGAAGGCCGAAAAA”, the “apparent Kd” value is, setting by setting: under setting [3], 19.3 nM; under setting [4], 17.9 nM.

With “CACCGGCCCUAUGUGUUCUAGACAUGAGGAUCACCCAUGUAUAGAAGGGUCUUCGCGAAACGCAGACAGGAUAUGUACAGGAGU”, the “apparent Kd” value is, setting by setting: under setting [3], 6.31 nM; under setting [4], 9.26 nM.

Take “CAGUACUGAGGAUAUACAUGAGGAUCACCCAUGUGUUCCAGCUAGGAAACUAGCAAUAGUAGAAGGCAGUACUG”: the “apparent Kd” value was determined as 20.1 nM under setting [3] and 315 nM under setting [4].

For the sequence “UUAUUAUAUGAAGGAUAUACUUAACAUGAGGAUCACCCAUGUGGUGUUGUGAGUGAGUGAGUUUAGUAGAAGGUCAAUUCUUUU”, the “apparent Kd” value turned out to be 425 nM under setting [3] and 623 nM under setting [4].

Take “UUUGCAUUCCGAGGAUAUUCAUAUAAUGACUUCACAUGAGGAUCACCCAUGUGGCGAUAGCCUAGGGAGAAGGCGGUUUGCUUU”: the “apparent Kd” value is 25.6 nM under setting [1] and 20.6 nM under setting [2].

For the sequence “AUUGUGUUAGGAUAUGCUUAUGGUGGAUAGUCCAGUAUGAUGUAGAAGGGACAUGAGGAUCACCCAUGUGCUGA”, the “apparent Kd” value runs as follows: under setting [3], 46.9 nM; under setting [4], 48.5 nM.

“AGCCUAGCAGGAUAUGCUCAAGAUUACAUGAGGAUCACCCAUGUGACUGGUUGUUGUCUUGCAGAAGGGCUAGGGA”: the “apparent Kd” value by setting is: under setting [3], 20.6 nM; under setting [4], 46.8 nM.

For the sequence “GUACUGAAGCUUUGCUUUAGUCGUACAUGAGGAUCACCCAUGUAGGAUAUGGUAGGCUUUGCCUACUAGAAGGAUAGAGUGAUC”, the “apparent Kd” value is 89.2 nM under setting [3] and 33.9 nM under setting [4].

As to “GAGCUAUGAGGAUAUGCAUAGAUACGGAUUCGUGUAGUACUACAUGAGGAUCACCCAUGUAGAAGGCGUGGCUG”, the “apparent Kd” value runs as follows: under setting [3], 18.5 nM; under setting [4], 20.5 nM.

For the sequence “UUUAGUUGCGCGCAGGAUAUGUAUUAAUAUACAUGAGGAUCACCCAUGUGAGACCAAAUAGGUCUACAGAAGGGCGAAUCGCGAC”, the “apparent Kd” value turned out to be 446 nM under setting [1] and 47.6 nM under setting [2].

For “AUAUUCUAGAUAGGAUAUACUGAGGUUGAAUGGGUAGAAGGAUCGUUAGAGUGGACUACAUGAGGAUCACCCAUGUUGUUUAUU”, the “apparent Kd” value came to 48.3 nM under setting [1] and 42.7 nM under setting [2].

As for “GGAUGUGUGUAAGGAUAUGCAUCACUGAGAAAUUUAGUGAGGAAGAUCACAUGAGGAUCACCCAUGUAGAAGGUACACACGUGG”, the “apparent Kd” value runs as follows: under setting [3], 10.8 nM; under setting [4], 52.7 nM.

With “UUUAUGUCAGGAUAUGAGUAGUAGAACAAUAGUACUACUACUCAGAAGGGACAUGAGGAUCACCCAUGUUUCUC”, the “apparent Kd” value under setting [3] turned out to be 23.4 nM and the “apparent Kd” value under setting [4] stood at 143 nM.

For the sequence “CGCUAAUAAAUAGUAAUAAUUGUACAGGAUAUGUUACAUGAGGAUCACCCAUGUAUUGGGUAAGAACAGAAGGGUAUAUUAGCG”, the “apparent Kd” value was determined as 433 nM under setting [3] and 229 nM under setting [4].

On to “GCCCGGCAUACAUGAGGAUCACCCAUGUCAGAAAGGGUAAUCAGAAGGUACUAUUAGAGAAAGAGUAAGGAUAUGAAGCCGGGC”, for which the “apparent Kd” value under setting [1] was 599 nM and the “apparent Kd” value under setting [2] amounted to 134 nM.

On to “CGUUAAUCCUAGGAUAUGCUAGACGAAAGUCUAGCAGAAGGAGGAACAUGAGGAUCACCCAUGUGUCCUAAACG”, for which the “apparent Kd” value under setting [3] is 16.8 nM and the “apparent Kd” value under setting [4] came to 26.7 nM.

Consider “UAAUUUUGUCAAGGAUAUGUAAUAUAGAUUUGAAAACAUGAGGAUCACCCAUGUAUAUGGUGGGAACAGAAGGUGAAUGGAGAA”, for which the “apparent Kd” value under setting [3] is 252 nM and the “apparent Kd” value under setting [4] is 242 nM.

For the sequence “UCCGCAAGUGAAGGAUAUACGGCUGAAGAGCCAGUAGAAGGUCACAUGAGGAUCACCCAUGUCUACCGCUACGAGAUAUUACAA”, the “apparent Kd” value by setting is: under setting [3], 19.1 nM; under setting [4], 59.5 nM.

Take “AUGAGUAAAGCAGGAUAUCUAUUGUCUCUGUAACAUGAGGAUCACCCAUGUAGAGAAGGGCUAAGUCUUACUCUUCGGAGUUGA”: the “apparent Kd” value under setting [3] stood at 14.2 nM and the “apparent Kd” value under setting [4] is 13.7 nM.

Consider “CUUUUGUGAGGAUAUUAGUAGUAAAUAAAUAAAAUUACUACUGAGAAGGCACAUGAGGAUCACCCAUGUUCCUU”, for which the “apparent Kd” value reads like this: under setting [3], 12.6 nM; under setting [4], 38 nM.

Consider “UUGGAGUACGUAGGAUAUGUAGGAUAUUCCUACAUGAGGAUCACCCAUGUUUACAUGGAAGAAGGACAGAAGGACGUGCUCCAU”, for which the “apparent Kd” value reads like this: under setting [1], 1120 nM; under setting [2], 14.7 nM.

As for “AAUAAACUCACAGGAUAUAGCAUAGGUCGCGUGAACUUACAGGCGACGAUGCUAGAAGGGUGACCACAUGAGGAUCACCCAUGU”, the “apparent Kd” value is 892 nM under setting [1] and 172 nM under setting [2].

Take “AAUAUAAAGAGCUGGUACUCAAUAACAUGAGGAUCACCCAUGUAGGAUAUCAGCACGAUAAGUGCUGAGAAGGACAUCCAGCUC”: the “apparent Kd” value is, setting by setting: under setting [3], 16.6 nM; under setting [4], 29.4 nM.

With “UGGUACUAGGGAGGAUAUGGGAAGAUACAUGAGGAUCACCCAUGUUUACGAAUGCCGAGAGGCAACUAGAAGGCCCUAGUACCU”, the “apparent Kd” value by setting is: under setting [1], 315 nM; under setting [2], 19.5 nM.

With “GACAUCGCAGGAUAUUAUUGUUUGUACAUGAGGAUCACCCAUGUUAAUUGGGUUAGUGUUUAAGAAGGGCGGUGUC”, the “apparent Kd” value came to 1340 nM under setting [3] and 901 nM under setting [4].

Turning to “CGCUAAGAGAACGAUACGAGAAGACAUGAGGAUCACCCAUGUAGAAGGACAACGGAAUAAACGUUGUAGGAUAUACAUUUAGCG”, the “apparent Kd” value came out at 16.9 nM under setting [3] and 19.8 nM under setting [4].

On to “GGAUGACAAAGUCAUCCAUAACGAACAUGAGGAUCACCCAUGUAGGAUAUGCUACUCAAAGAGUAGCAGAAGGACAUGUGUCUU”, for which the “apparent Kd” value runs as follows: under setting [3], 33.9 nM; under setting [4], 158 nM.

With “CGCUACGUUUCGUAGCAGCUAGGUGAGGAUAUUCAAUUUUUCACAUGAGGAUCACCCAUGUAUGUGAAGAAGGCGCCUAGAAAU”, the “apparent Kd” value under setting [1] was found to be 10.7 nM and the “apparent Kd” value under setting [2] is 4.96 nM.

“CCUCAUAUUUAGGAUAUGAUUGGUAAUUAUUAGUUAGAAGGAGGUACAUGAGGAUCACCCAUGUAAUAUUUAAA”: the “apparent Kd” value by setting is: under setting [3], 21.5 nM; under setting [4], 21.2 nM.

For the sequence “GCGCGCGCAGGAUAUACAAUGGGCCCGGGAAACCGGGCCCUACAUGAGGAUCACCCAUGUAGAAGGGUGUGUGU”, the “apparent Kd” value runs as follows: under setting [3], 606 nM; under setting [4], 468 nM.

For the sequence “ACGUAUCGUGUAGGAUAUGACACAGGAAACUGGUCAGAAGGACAUGAGGAUCACCCAUGUAGAGUAUGUUAGGAUGACGUAUGC”, the “apparent Kd” value worked out at 43 nM under setting [3] and 261 nM under setting [4].

For the sequence “AAUGUUGUUGUGAGGAUAUCGUAGUUAUUUUGAAACGAGAAGGCACAUGAGGAUCACCCAUGUUUGUUGAUGGU”, the “apparent Kd” value by setting is: under setting [3], 22.9 nM; under setting [4], 47.9 nM.

On to “ACAUGUAAUGUAGGAUAUUUUACACAUGAGGAUCACCCAUGUGACCAGAGGCUUUGCUAUGAGUAAAAGAAGGGUAUGUACAUG”, for which the “apparent Kd” value came to 61.8 nM under setting [3] and 60.4 nM under setting [4].

In the case of “AAUAGUGGCGUAGGAUAUCUGCGUACAUGAGGAUCACCCAUGUCUCCCAACUGCUGAGCUGGGACAGAGAAGGGCGACCGCAUA”, the “apparent Kd” value runs as follows: under setting [1], 225 nM; under setting [2], 85.4 nM.

As for “AUCAGCACGUGAGGAUAUGCGUCACUGCGUCAGCAGUGUGGUAAGAUCACAUGAGGAUCACCCAUGUAGAAGGCACGAGCUGAU”, the “apparent Kd” value turned out to be 34 nM under setting [3] and 460 nM under setting [4].

Regarding “CAGCGAAAGCUGAAUCUGUAGAGAGAGGAUAUACAAGAUAUCAUCCAUACAUGAGGAUCACCCAUGUAGAAGGCUCUCUACAGU”, the “apparent Kd” value is, setting by setting: under setting [3], 5.03 nM; under setting [4], 7.23 nM.

Regarding “GUUUAGUGAGGAUAUGUGGCUUCGAUCGUGCGCGGUCGGCUACAGAAGGCACAUGAGGAUCACCCAUGUUCCUC”, the “apparent Kd” value under setting [3] came to 37.1 nM and the “apparent Kd” value under setting [4] stood at 506 nM.

As to “ACGCCCUGAGGAUAUCUCAUCCCGCACAUGAGGAUCACCCAUGUUCUCCUCCGGGCUCCGAGAGAAGGCAGGCCCA”, the “apparent Kd” value under setting [3] worked out at 54.7 nM and the “apparent Kd” value under setting [4] was found to be 95.2 nM.

For “ACAUGAGGAUCACCCAUGUAGAGUGAAGAAGGUAGAUACUUAUGACUCUCCCAUGUACAUAGGACUGAGGAUAUUCUAAUAAUU”, the “apparent Kd” value was determined as 23.4 nM under setting [1] and 18.9 nM under setting [2].

In the case of “UUAACAUGAGGAUCACCCAUGUAUAGAUCGGUUAAUAGAAGUGAGGAUAUGCUUAAAAUAAGGUAGCAGAAGGCACUGGGUACU”, the “apparent Kd” value came to 24.2 nM under setting [1] and 28.7 nM under setting [2].

For “UUGAGGUCAGGAUAUGCAUGGCGGGACUUGCGUCGUGGCGUGCAGAAGGGACAUGAGGAUCACCCAUGUGGAGU”, the “apparent Kd” value reads like this: under setting [3], 145 nM; under setting [4], 236 nM.

Take “GCCAGGGAUUCAGGAUAUAUUAGCCGAGGCCGCGUAGAAGGGAAAUCCUGACAUGAGGAUCACCCAUGUCGACCCGCCUUCCUC”: the “apparent Kd” value worked out at 28.5 nM under setting [1] and 29.2 nM under setting [2].

“UAUCCGUCAGUAGGAUAUAUGCCGAGUCAUUGCAUAGAAGGACUGACAUGAGGAUCACCCAUGUCAGAUUGCGCUGGUCUUCCG”: the “apparent Kd” value under setting [3] stood at 6.24 nM and the “apparent Kd” value under setting [4] worked out at 6.68 nM.

As for “UGUGUUAUUGGAGGAUAUCGAUAUCAAACAUGAGGAUCACCCAUGUUGAGGAUCACACAUGUACAUGAGAAGGCCGACGUAGUG”, the “apparent Kd” value turned out to be 13.3 nM under setting [1] and 14.5 nM under setting [2].

As for “UGUGUCAUCGAGAAGGCCUCAACAUGAGGAUCACCCAUGUUGUAAUAUGGGAGGAUAUCGAUGAUACAGCUACGUUUCGUAGCC”, the “apparent Kd” value under setting [1] amounted to 18.4 nM and the “apparent Kd” value under setting [2] is 5.67 nM.

Regarding “UUAAAUCAUGUAGGAUAUGCAUGGCGAAGCUACGCAGAAGGACAUGAGGAUCACCCAUGUGCUAGCUACCGGAGACGGUGGCAA”, the “apparent Kd” value runs as follows: under setting [3], 57.7 nM; under setting [4], 195 nM.

On to “GCACGGUAUGUAGGAUAUGCAUAGCAUUGCUAUGCAGAAGGACAUGAGGAUCACCCAUGUAUGUAUUCCAUACUAAUCCCGUGC”, for which the “apparent Kd” value runs as follows: under setting [3], 5.89 nM; under setting [4], 5.79 nM.
